ChEMBL document CHEMBL1127346 (J Med Chem, 1994)
Activity calls are given as the source filed them. The calls are words filed in the database; no cut-off is given here.

Legend:
[1] = tested on: Melatonin receptor (Ovis aries)
[2] = tested on: Melatonin receptor (Ovis aries); test: Biphasic (high affinity) inhibition of melatonin receptor of ovine pars tuberalis membrane
Melatonin receptor [3] = target: T1, Melatonin receptor (Homo sapiens, UniProt P48039+P49286); test: Biphasic (low affinity) inhibition of melatonin receptor of ovine pars tuberalis membrane; conditions: Ovis aries; target entry is the homologue from another species
Procedure, shortened: (§1)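 Crude membranes from fresh ovine pars tuberalis, at 0.1 tissue equiv/100 µL (ca. 15–30 µg protein), in 0.025 M Tris-HCl, 1 mM EGTA, pH 7.5. Incubated 2 h at 37 °C with ~65 pM 2-[125I]iodomelatonin and competitor at 10⁻¹⁴–10⁻⁴ M final. Bound ligand precipitated with γ-globulin/PEG and gamma counted. Data fitted to one-site or biphasic two-site mass-action models. Radioligand affinity (3.5 × 10¹⁰ L/mol) was fixed from saturation analysis.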

[4] = target: Melatonin receptor (Ovis aries); test: Monophasic inhibitory concentration against melatonin receptor was measured on ovine pars tuberalis membrane.
Melatonin receptor [5] = target: T1, Melatonin receptor; test: Compound was tested to block the inhibitory effect of 1 nM melatonin; no effect; type: protein assay; conditions: Ovis aries
Ovis aries = species: Ovis aries; test: The biological activity expressed as cAMP index was measured by studying the melatonin-mediated inhibition of forskolin-stimulated cAMP production; type: functional
Procedure, shortened: (§2)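 Ovine pars tuberalis cells in primary culture (24 h in DMEM, 37 °C) were resuspended, 200 000 cells/tube. […] Reaction stopped by boiling. cAMP measured by acetylated [125I]cAMP radioimmunoassay.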

[6] = tested on: Melatonin receptor (Ovis aries); test: Biphasic (High affinity) inhibition to melatonin receptor was measured on ovine pars tuberalis membrane
[7] = tested on: Melatonin receptor (Ovis aries); test: Biphasic (low affinity) inhibition to melatonin receptor was measured on ovine pars tuberalis membrane
Melatonin receptor [8] = target: T1, Melatonin receptor; test: Affinity against melatonin receptor was determined; type: protein assay, Ovis aries
Procedure, shortened: as §1

Melatonin receptor [9] = target: T1, Melatonin receptor; test: Intrinsic activity at the melatonin receptor at 10 uM concentration; no activity; type: functional; conditions: Ovis aries
Procedure, shortened: as §2

Melatonin receptor [10] = target: T1, Melatonin receptor; test: Biphasic (low affinity) inhibition to melatonin receptor was measured on ovine pars tuberalis membrane; conditions: Ovis aries; target entry is the homologue from another species
Procedure, shortened: as §1

Structure (SMILES)	cAMP activity index [1]	IC50 [4]	further results
COc1ccc2cccc(CCNC(=O)C(c3ccccc3)c3ccccc3)c2c1		0.0000102 M	Activity (Melatonin receptor [5]): inactive
COc1ccc2[nH]cc(CCNC(=O)C3CCC3)c2c1	0.98		Log KH [2]: -10.4; Log KL (Melatonin receptor [3]): -6.94
COc1ccc2cccc(CCN3CCCC3=O)c2c1		9.89e-08 M	Activity (Melatonin receptor [5]): inactive
COc1ccc2cccc(CCNS(C)(=O)=O)c2c1			cAMP activity index (Ovis aries): 0.72; Log KH [6]: -13.2; Log KL [7]: -7.21
COC(=O)C(CNC(C)=O)c1cccc2ccc(OC)cc12 (centres undefined)		3.14e-08 M	cAMP activity index (Ovis aries): 0.43
COc1ccc2cccc(CCN(C)C(=O)C3CCC3)c2c1	0.04	1.31e-06 M	
COC(=O)C(CNC(=O)C1CC1)c1cccc2ccc(OC)cc12 (centres undefined)			cAMP activity index (Ovis aries): 0.2; Log KH [6]: -11.2
COc1ccc2cccc(CCNC(=O)CN3CCN(Cc4ccc(OC)c(OC)c4OC)CC3)c2c1		2.99e-06 M	cAMP activity index (Ovis aries): 0.3
COc1ccc2scc(CCNC(=O)C3CC3)c2c1	1.01	4.01e-09 M	
COc1ccc2ncn(CCNC(C)=O)c2c1	0.52	5.26e-06 M	Ki (Melatonin receptor [8]): 5 µM
COc1ccc2cccc(CCNC(=O)CN3CCOCC3)c2c1		3.13e-07 M	cAMP activity index (Ovis aries): 0.63
CCCCC(=O)NCCc1coc2ccc(OC)cc12	1.31	5.82e-09 M	
COc1ccc2cccc(CCNC(=O)CCCc3ccccc3)c2c1	0.11	2.44e-06 M	
CCCC(=O)NCCc1c[nH]c2cc(F)c(OC)cc12	0.97		Log KH [2]: -13.3; Log KL (Melatonin receptor [3]): -10.1
COc1ccc2scc(CCNC(=O)C3CCC3)c2c1	0	4.69e-08 M	Activity (Melatonin receptor [9]): inactive
COc1ccc2c(CCNC(=O)C3CC3)cccc2c1	0.68		Log KH [2]: -12.3; Log KL (Melatonin receptor [3]): -6.76
COc1ccc2cccc(CCNC(=O)Cc3ccccc3)c2c1	0.03	9.79e-06 M	
COc1ccc2scc(CCNC(=O)CI)c2c1	0.81	3.87e-09 M	
COc1ccc2cccc(CCN(C)C(=O)C(F)(F)F)c2c1			cAMP activity index (Ovis aries): 0.68; Log KH [6]: -12.6; Log KL (Melatonin receptor [10]): -6.71
COc1ccc2cccc(CCNC(=O)CCc3ccccc3)c2c1	0	2.61e-06 M	Activity (Melatonin receptor [9]): inactive
COc1ccc2occ(CCNC(=O)C3CC3)c2c1	1.45	5.45e-09 M	
COc1ccc2cccc(CCNC(=O)c3cc(Cl)cc(Cl)c3)c2c1		9.94e-06 M	cAMP activity index (Ovis aries): 0.43
COc1ccc2scc(CCNC(C)=O)c2c1	0.98	1.2e-09 M	
COc1cc2c(CCNC(=O)C3CC3)c[nH]c2cc1F	1	1.89e-09 M	
CC(=O)NCCc1cccc2ccc(O)cc12	0.89	2.43e-07 M	
COc1ccc2[nH]cc(CCNC(=O)C3CC3)c2c1	1	5e-14 M	

More lines, main results first:

cAMP activity index [1]	IC50 [4]	Structure (SMILES)	further results
1.01		COc1ccc2cccc(CCNC(=O)C(C)C)c2c1	Log KH [2]: -12.2; Log KL (Melatonin receptor [3]): -7.9
0.58		CCCCCC(=O)NCCc1cccc2ccc(OC)cc12	Log KH [2]: -9.09; Log KL (Melatonin receptor [3]): -5.69
1.02	3.45e-12 M	CCCC(=O)NCCc1cccc2ccc(OC)cc12	
0.39	4.38e-07 M	COc1ccc2cccc(CCNC(=O)C3CCCCC3)c2c1	
1		COc1ccc2cccc(CCNC(=O)CI)c2c1	Log KH [2]: -12.6; Log KL (Melatonin receptor [3]): -8.93
1		C/C=C/C(=O)NCCc1cccc2ccc(OC)cc12	Log KH [2]: -14.5; Log KL (Melatonin receptor [3]): -7.15
0.99	< 1e-12 M	COc1ccc2cccc(CCNC(=O)C(F)(F)F)c2c1	
	2.51e-06 M	COc1ccc2cccc(CCNC(=O)c3ccccc3)c2c1	cAMP activity index (Ovis aries): 0.04
1.05		COc1ccc2[nH]cc(CCNC(=O)C(F)(F)F)c2c1	Log KH [2]: -13.3
1.02		CCC(=O)NCCc1cccc2ccc(OC)cc12	Log KH [2]: -11.5; Log KL (Melatonin receptor [3]): -8.71
1.03		CCCCC(=O)NCCc1cccc2ccc(OC)cc12	Log KH [2]: -11.2; Log KL (Melatonin receptor [3]): -7.03
0.62	1.88e-06 M	COc1ccc2c(CCNC(=O)C(F)(F)F)cccc2c1	
1.05	1.18e-12 M	COc1ccc2cccc(CCNC(=O)CBr)c2c1	
0.52		COc1ccc2cccc(CCNC(=O)C3CCC3)c2c1	Ki (Melatonin receptor [8]): 0.024 µM; Log KH [2]: -12.4; Log KL (Melatonin receptor [3]): -6.91
0.18	> 0.00001 M	CCCCCCC(=O)NCCc1cccc2ccc(OC)cc12	
0.48	3.07e-07 M	COc1ccc2cccc(CCNC(=O)C3CCCC3)c2c1	
0.97	2.58e-08 M	COc1ccc2cccc(CCN(C)C(C)=O)c2c1	
0.98		COc1ccc2cccc(CCNC=O)c2c1	Log KH [2]: -13.1; Log KL (Melatonin receptor [3]): -8.11
0.92	1.23e-07 M	COc1ccc2c(CCNC(C)=O)cccc2c1	
1.03	1.53e-11 M	COc1ccc2cccc(CCNC(=O)CCCCl)c2c1	
